Measurements as given in ChEMBL document CHEMBL1122996, “Interactions of apomorphine with serum and tissue proteins” (J Med Chem, 1985).
Values joined by “and” are separate entries in the source; they are usually repeats but may differ in a detail not shown here. Equal values may be shown once.

Legend:
Sus scrofa [1] = species: Sus scrofa; experiment: Percentage binding to swine plasma proteins at 100 ug/mL concentration of the compound; type: cell-free
Homo sapiens [2] = species: Homo sapiens; experiment: Percentage binding to human plasma proteins was determined by collecting HPLC eluate at 10.0 micro g/ml concentration of compound 1 in plasma; type: cell-free
Outline: (§1)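 Fresh plasma from fasted healthy human volunteers was spiked with 1-HCl plus [³H]-1 tracer. It was incubated 10 min at 37 °C and ultrafiltered through YMT membranes (1000g, 5 min, 37 °C). Ultrafiltrate was acidified with pH 3.0 acetate buffer containing carrier 1-HCl, argon-flushed and frozen at -15 °C. Phenyl-column HPLC was read by peak-eluate collection LSC, UV peak area, or radiochemical detection. % bound was calculated from total vs ultrafiltrate using a plasma water fraction of 0.93.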

Mus musculus [3] = species: Mus musculus; experiment: Ratio of accumulation of radioactivity from 14 to 1 day in GI tract with its contents; type: functional, Gastrointestinal tract
Outline: (§2)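 Male CD-1 mice (~35 g, 10 per group) received 1 at 30 mg/kg ip with [³H]-1 (0.153 mCi/kg), once or daily for 14 days, with free access to food and water. At 24 h after the last dose, plasma (infraorbital sinus), brain regions, kidney, liver and GI tract were taken for radioactivity counting. The accumulation ratio is radioactivity after 14 doses divided by radioactivity after 1 dose.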

Albumin [4] = target: T1, Albumin (Bos taurus, UniProt P02769); experiment: Covalent binding of compound to serum albumin after 1 hr when the level of [8,9-3H2]-1is 2.2 dpm *10e6; conditions: cattle
Outline: (§3)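 BSA (32 mg) with 2 mg apomorphine HCl hemihydrate plus tritiated [8,9-3H2]apomorphine at the level stated, in pH 7.4 phosphate buffer, 2.1 mL total, incubated 1 h. Incubates were extracted twice with ethyl acetate. Protein-bound radioactivity was measured by LSC after one of three workups: perchloric acid precipitation with repeated trifluoroacetic acid-ethanol washes; Sephadex G-25 gel filtration in 1% sodium lauryl sulfate buffer; or 4-day dialysis.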

Mus musculus [5] = species: Mus musculus; experiment: Radio activity accumulation in nonextractable radioactivity in striatum (Excreatable reactivity) on 14 days; type: functional
Outline: (§4)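 Male CD-1 mice (~35 g, n=10 per group) given apomorphine 30 mg/kg fortified with [3H]-apomorphine (0.153 mCi/kg) ip, either once or daily for 14 days. Sampled 24 h after the last dose: plasma from infraorbital sinus (extractable and nonextractable radioactivity) and brain regions (striatum, cerebellum, forebrain without striatum). Radioactivity expressed as µg apomorphine equivalent per mL or per g […].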

Mus musculus [6] = species: Mus musculus; experiment: Radio activity accumulation in cerebellum (Excreatable reactivity) on 14 days; type: functional; outline: as §4
Mus musculus [7] = species: Mus musculus; experiment: Ratio of accumulation of radioactivity from 14 to 1 day in washed gastro intestinal track; type: functional; outline: as §2
Rattus norvegicus [8] = species: Rattus norvegicus; experiment: Percentage binding to rat plasma proteins at 50.0 ug/mL concentration of the compound; type: cell-free
Outline: (§5)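 Plasma came from male Sprague-Dawley rats (~450 g, ether, vena cava blood, lithium heparin) or from six mature female swine (jugular catheter, heparinized). It was spiked with 1-HCl (10 ng–50 µg/mL) containing 0.5 mCi/mL [³H]-1. Samples were ultrafiltered as for human plasma, and the ultrafiltrate was analysed by HPLC peak-collection LSC. N = 4.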

Mus musculus [9] = species: Mus musculus; experiment: Ratio of accumulation of radioactivity from 14 to 1 day in striatum; type: functional; outline: as §2
Mus musculus [10] = species: Mus musculus; experiment: Radio activity of [3H]-l in washed mice GI tract on day 1; type: functional, Gastrointestinal tract
Outline: (§6)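 Male CD-1 mice (~35 g, n=10 per group) received apomorphine 30 mg/kg with [3H]-apomorphine (0.153 mCi/kg) ip, once or daily for 14 days. Killed 24 h after the last dose; GI tract (with contents or washed with distilled water), liver and kidney (rinsed of blood) and skeletal tissue taken. Radioactivity given as % of total dose; skeletal tissue as % dose/g wet weight.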

Mus musculus [11] = species: Mus musculus; experiment: Radio activity accumulation in extractable reactivity in plasma (Excreatable reactivity) on day 1; type: functional; outline: as §4
Rattus norvegicus [12] = species: Rattus norvegicus; experiment: Percentage binding to rat plasma proteins at 0.01 ug/mL concentration of the compound; type: cell-free; outline: as §5
Mus musculus [13] = species: Mus musculus; experiment: Radio activity covalently bound to forebrain without striatum of mouse brain; type: functional
Outline: (§7)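 Male CD-1 mice (~35 g, n=10) given apomorphine 30 mg/kg with [3H]-apomorphine (0.153 mCi/kg) ip daily for 14 days, killed 24 h after the last dose. Plasma from infraorbital sinus; brain split into striatum, cerebellum, forebrain without striatum. Protein-bound radioactivity expressed as µg/g protein (albumin equivalent; plasma µg/mL) and as % of total tissue radioactivity.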

Albumin [14] = target: T1, Albumin; experiment: Covalent binding of compound to serum albumin after 1 hr when the level of [8,9-3H2]-1is 2.0 dpm *10e6; conditions: cattle; outline: as §3
Mus musculus [15] = species: Mus musculus; experiment: Radio activity accumulation in plasma (Excreatable reactivity) on 14 days; type: functional; outline: as §4
Albumin [16] = target: T1, Albumin; experiment: (§8) Covalent binding of compound to serum albumin after 1 hr when the level of [8,9-3H2]-1is 2.6 dpm *10e6; conditions: cattle; outline: as §3
Mus musculus [17] = species: Mus musculus; experiment: Radio activity of [3H]-l in mice GI tract with its contents on day 1; type: functional, Gastrointestinal tract; outline: as §6
Rattus norvegicus [18] = species: Rattus norvegicus; experiment: Percentage binding to rat plasma proteins at 10.0 ug/mL concentration of the compound; type: cell-free; outline: as §5
Sus scrofa [19] = species: Sus scrofa; experiment: Percentage binding to swine plasma proteins at 50 ug/mL concentration of the compound; type: cell-free; outline: as §5
Sus scrofa [20] = species: Sus scrofa; experiment: Percentage binding to swine plasma proteins at 1.00 ug/mL concentration of the compound; type: cell-free; outline: as §5
Albumin [21] = target: T1, Albumin; experiment: Covalent binding of compound to serum albumin after 1 hr when the level of [8,9-3H2]-1is 2.3 dpm *10e6 expressed as mol of drug/mol of BSA; conditions: cattle; outline: as §3
Mus musculus [22] = species: Mus musculus; experiment: Radio activity accumulation in cerebellum (Excreatable reactivity) on day 1; type: functional; outline: as §4
Homo sapiens [23] = species: Homo sapiens; experiment: Percentage binding to human plasma proteins was determined by measuring HPLC peak with radiochemical detection at 1.0 micro g/ml concentration in plasma; type: cell-free; outline: as §1
Mus musculus [24] = species: Mus musculus; experiment: Radio activity accumulation in nonextractable radioactivity in plasma brain striatum (Excreatable reactivity) on day 1; type: functional; outline: as §4
Rattus norvegicus [25] = species: Rattus norvegicus; experiment: Percentage binding to rat plasma proteins at 0.10 ug/mL concentration of the compound; type: cell-free; outline: as §5
Sus scrofa [26] = species: Sus scrofa; experiment: Percentage binding to swine plasma proteins at 20.0 ug/mL concentration of the compound; type: cell-free; outline: as §5
Mus musculus [27] = species: Mus musculus; experiment: Radio activity of [3H]-l in washed mice GI tract on 14 days; type: functional, Gastrointestinal tract; outline: as §6
Mus musculus [28] = species: Mus musculus; experiment: Radio activity of [3H]-l in mice kidney on day 1; type: functional; outline: as §6
Mus musculus [29] = species: Mus musculus; experiment: Ratio of accumulation of radioactivity from 14 to 1 day in extractable reactivity in plasma; type: functional; outline: as §2
Mus musculus [30] = species: Mus musculus; experiment: Radio activity accumulation in plasma (Excreatable reactivity) on day 1; type: functional; outline: as §4
Mus musculus [31] = species: Mus musculus; experiment: Radio activity accumulation in forebrain without striatum (Excreatable reactivity) on day 1; type: functional; outline: as §4
Mus musculus [32] = species: Mus musculus; experiment: Radio activity covalently bound to plasma of mouse brain; type: functional; outline: as §7
Mus musculus [33] = species: Mus musculus; experiment: Radio activity in skeletal tissue(% dose/g of wet wt) contents on day 1; type: functional; outline: as §6
Albumin [34] = target: T1, Albumin; experiment: as §8; conditions: cattle; outline: as §3; remark: listed apart in the source
Sus scrofa [35] = species: Sus scrofa; experiment: Percentage binding to swine plasma proteins a t0.01 ug/mL concentration of the compound; type: cell-free; outline: as §5

T1 sequence (P02769 whole entry): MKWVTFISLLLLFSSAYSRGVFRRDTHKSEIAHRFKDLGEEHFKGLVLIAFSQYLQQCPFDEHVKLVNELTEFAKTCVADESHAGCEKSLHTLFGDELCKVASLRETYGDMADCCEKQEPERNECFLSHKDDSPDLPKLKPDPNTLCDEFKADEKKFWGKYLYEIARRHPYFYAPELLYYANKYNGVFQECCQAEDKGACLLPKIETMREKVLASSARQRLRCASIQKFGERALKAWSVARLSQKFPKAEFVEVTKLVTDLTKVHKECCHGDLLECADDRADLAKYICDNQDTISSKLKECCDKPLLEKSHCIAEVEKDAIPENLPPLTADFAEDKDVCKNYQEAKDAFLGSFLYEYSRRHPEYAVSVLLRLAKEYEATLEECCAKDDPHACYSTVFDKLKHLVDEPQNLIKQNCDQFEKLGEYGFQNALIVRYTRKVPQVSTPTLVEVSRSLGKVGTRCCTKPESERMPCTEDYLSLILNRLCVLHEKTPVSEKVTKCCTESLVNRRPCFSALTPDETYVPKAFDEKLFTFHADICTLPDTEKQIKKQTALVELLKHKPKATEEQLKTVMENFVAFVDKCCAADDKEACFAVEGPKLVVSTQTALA

For `CN1CCc2cccc3c2[C@H]1Cc1ccc(O)c(O)c1-3` [APOMORPHINE], the Binding (Sus scrofa [1]) was 85.7%, the Binding (Homo sapiens [2]) was 95.3% and 96.9% and the Ratio (Mus musculus [3]) was 2.7. It also gave a Binding (Albumin [4]) of 3850 dpm mg-1, an Accumulation (Mus musculus [5]) of 56.9 µg/g and an Accumulation (Mus musculus [6]) of 57.3 µg/g. The Ratio (Mus musculus [7]) was 9.7, the Binding (Rattus norvegicus [8]) was 89.1% and the Ratio (Mus musculus [9]) was 2.7. For the same compound, the Amount (Mus musculus [10]) was 0.065%, the Accumulation (Mus musculus [11]) was 0.561 µg/mL and the Binding (Rattus norvegicus [12]) was 91.3%. For the same compound, the Binding (Mus musculus [13]) was 1.13 µg/g, the Binding (Albumin [14]) was 4848 dpm mg-1 and the Accumulation (Mus musculus [15]) was 1.42 µg/mL. The Binding (Albumin [16]) was 8238 dpm mg-1 and 9938 dpm mg-1, the Amount (Mus musculus [17]) was 1.48% and the Binding (Rattus norvegicus [18]) was 90.7%. The Binding (Sus scrofa [19]) was 87%, the Binding (Sus scrofa [20]) was 93.5% and the Binding (Albumin [21]) was 3.4 M of drug (M of BSA)-1. The Accumulation (Mus musculus [22]) was 20 µg/g, the Binding (Homo sapiens [23]) was 94.9% and the Accumulation (Mus musculus [24]) was 21.4 µg/g. The Binding (Rattus norvegicus [25]) was 90.4%, the Binding (Sus scrofa [26]) was 86.2% and the Amount (Mus musculus [27]) was 0.558%. It also gave an Amount (Mus musculus [28]) of 0.107%, a Ratio (Mus musculus [29]) of 2.6 and an Accumulation (Mus musculus [30]) of 0.561 µg/mL. For the same compound, the Accumulation (Mus musculus [31]) was 23.1 µg/g, the Binding (Mus musculus [32]) was 0.68 µg/mL and the Amount (Mus musculus [33]) was 0.245%. It also gave a Binding (Albumin [34]) of 9063 dpm mg-1 and a Binding (Sus scrofa [35]) of 94.8%.
